Only some compounds are listed: those with a hit (about 1.8% of all), similar ones and a draw of the others.
Cneo AK release: Cryptococcus neoformans lysis via adenylate kinase release | C. neoformans lysis, adenylate kinase release luminescence, 4 h; normalised: neutral wells 0, clomiphene wells 100 | lysis activity, % at 15 µM | hit rate 0.2% among 360,000;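 active = mean lysis activity across replicates of at least 80%, whatever share of replicates individually reach that level; inactive = mean lysis activity below 80%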
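read-out = cell lysis signal | test system = log-phase Cryptococcus neoformans yeast cells | input = cells at 5 × 10^6 per mL | medium = fresh YPD growth medium | signal = luminescent adenylate kinase detection reagent | timing = 4 h at 37 °C static, read 1 h later | dosing = single dose | controls = Clomiphene as positive lysis control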
iPSC survival up: enhancers of human iPSC single-cell survival | hiPSC single-cell survival, ATPlite luminescence; 100% = ROCK inhibitor wells, 0% = DMSO | survival enhancement, % at 20 µM | hit rate 0.044% among 360,000; in the data active = survival enhancement above about 18%;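 also: cells exposed to compounds for 16 hours before the ATP read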
SKN-1 inh: C. elegans SKN-1 inhibition; C. elegans VP596 Pgst-4::GFP/RFP ratio, acrylamide-induced, 24 h; inhibition, % at 21.8 µM; hit rate 0.49% among 360,000; AID 624304;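 active = interference check ratio from 0.5 to 1.5 plus GFP to RFP signal ratio inhibition reaching or exceeding a fixed threshold, cut at about 30% in these data, passing the limit was not always enough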
DAGLB inhibitor: diacylglycerol lipase beta (human) inhibition | Q8NCG7 | HEK293T DAGLB membrane lysate, EnzChek fluorogenic substrate | inhibition, % at 5.17 µM | hit rate 0.059% among 340,000; in the data active = inhibition above about 34%
Target sequence (Q8NCG7 whole entry, looked up): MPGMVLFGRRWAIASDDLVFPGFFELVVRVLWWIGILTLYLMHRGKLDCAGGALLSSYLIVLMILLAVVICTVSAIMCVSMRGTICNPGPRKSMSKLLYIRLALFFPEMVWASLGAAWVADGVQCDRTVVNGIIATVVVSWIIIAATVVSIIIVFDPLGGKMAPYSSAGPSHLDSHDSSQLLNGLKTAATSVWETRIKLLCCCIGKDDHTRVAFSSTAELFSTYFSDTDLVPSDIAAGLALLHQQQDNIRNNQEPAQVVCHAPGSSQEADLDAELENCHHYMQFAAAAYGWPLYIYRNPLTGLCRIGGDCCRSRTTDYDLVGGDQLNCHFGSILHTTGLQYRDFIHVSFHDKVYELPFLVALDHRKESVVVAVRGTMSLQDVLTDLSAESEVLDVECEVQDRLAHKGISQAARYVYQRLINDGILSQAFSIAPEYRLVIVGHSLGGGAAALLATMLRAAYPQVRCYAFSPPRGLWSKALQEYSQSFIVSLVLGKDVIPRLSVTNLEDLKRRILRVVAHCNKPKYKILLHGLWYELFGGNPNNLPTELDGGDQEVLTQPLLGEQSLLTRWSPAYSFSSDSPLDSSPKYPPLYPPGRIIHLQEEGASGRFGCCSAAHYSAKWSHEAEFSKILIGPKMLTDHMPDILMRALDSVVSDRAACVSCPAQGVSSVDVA
Ecoli rRNA inh: inhibits bacterial ribosomal RNA function over humanized ribosomes; hit rate 1.6% among 350,000; GFP signal change (wild-type ribosome), % (test concentration not listed); E. coli WT GFP vs humanized-ribosome RFP mutants, fluorescence, 24 h; hits give low values; DMSO median 0, no signal -100;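 active = significant combined selectivity score with lowered wild-type GFP, culture density cut under 30%, mutant RFP and density less affected; inactive = any of these conditions unmet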
MT1-MMP act inh: MT1-MMP (human) activation inhibition | hit rate 0.061% among 360,000 | P50281 | GFP/RFP ratio change, % at 20 µM | HT1080 RFP-PRO-GFP cells, GFP/RFP ratio fluorescence, overnight; percent of plate control window, DMSO zero;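 active = GFP/RFP ratio change of at least 30% with cell ATP level not reduced by more than half and red fluorescence within 50% of control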
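Read-out: GFP/RFP fluorescence ratio; Test system: RFP-PRO-GFP reporter HT1080 cells; Compound dosing: single-point 20 µM compound, 1% DMSO; Times: overnight compound exposure at 37 °C.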
AID977621: wild-type E. coli growth inhibition versus H69 humanized strain – H69 mutant RFP, wild-type GFP, cherry-pick, dose response | 1,900 tested, under 10 active | shares compounds with Ecoli rRNA inh | fluorescence, 24 h | activity change, negative = inhibition at 50 µM | AID 977621;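 active = Wild-type ribosome reporter drop at least double the humanized mutant ribosome reporter drop, growth loss under a set limit; inconclusive = no clear call, values can overlap the other calls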;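 also: wild-type GFP and H69 mutant RFP strains grown together 50/50 in each well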
AID977628: growth of wild-type and h24-humanized E. coli strains – h24 mutant RFP vs wild-type GFP, cherry-pick, dose response | 1,900 tested, under 10 active | shares compounds with Ecoli rRNA inh | AID 977628 | activity change, negative = inhibition at 50 µM | E. coli WT GFP strain growth, fluorescence, 24 h;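 active = compound lowering the normal-ribosome reporter at least twice as much as the humanized-ribosome reporter, growth loss under a set limit; inconclusive = no clear call, values can overlap the other calls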;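 also: wild-type GFP and h24 humanized RFP strains co-cultured 1 to 1 per well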
Of the large screens only hits and unclear results are named; the others gave an inactive call (follow-up assays come after a bar, where shown).

NC(=O)c1ccsc1NC(=O)COC(=O)CCOc1ccccc1	Ecoli rRNA inh -22.6 | AID977621 inactive
CN(C)C(=O)c1cccc(-c2ccc(C3[C@@H]4CN(S(=O)(=O)c5cccc(Cl)c5)C[C@H]3N4)cc2)c1 (stereo partly drawn)	none (no result: Cneo AK release, iPSC survival up, SKN-1 inh, DAGLB inhibitor, MT1-MMP act inh)
COc1ccc(NC(=O)c2ccc(-c3ccc([N+](=O)[O-])cc3)o2)cc1	Ecoli rRNA inh -26.2 | AID977628 inconclusive
O=C(C[C@@H]1C[C@H]2c3cc(NC(=O)NC4CCCCC4)ccc3O[C@H]2[C@@H](CO)O1)NC1CCCC1	none (no result: Cneo AK release, iPSC survival up, SKN-1 inh, DAGLB inhibitor, MT1-MMP act inh)
OC(CSc1nc2ccccc2s1)CC(O)c1ccccc1 (stereo not drawn)	none (no result: iPSC survival up, SKN-1 inh, DAGLB inhibitor, Ecoli rRNA inh, MT1-MMP act inh)
Cc1noc(C)c1NC(=O)Nc1ccc2c(c1)C(=O)N([C@@H](C)CO)C[C@H](C)[C@@H](CN(C)C(=O)Nc1ccc3c(c1)OCO3)OCCCC[C@H](C)O2	none (no result: iPSC survival up, SKN-1 inh, DAGLB inhibitor, MT1-MMP act inh) | AID977621 inactive | AID977628 inactive
Cc1cc(/C=C(\C#N)C(=O)NCc2ccco2)c(C)n1-c1ccc(C(=O)O)cc1	none (no result: Cneo AK release)
CN(Cc1ccc(F)cc1)Cc1nc(CCc2ccccc2)no1	Ecoli rRNA inh -19 (no result: Cneo AK release) | AID977628 inconclusive
O=S(=O)(Cc1ccccc1)N1CCCCN2[C@@H](CO)[C@@H](c3ccc(-c4cccnc4)cc3)[C@@H]2C1	Ecoli rRNA inh -28 (no result: iPSC survival up, SKN-1 inh, DAGLB inhibitor, MT1-MMP act inh) | AID977621 inactive | AID977628 inconclusive
CC1CCCCN1c1ncnc2ccccc12 (stereo not drawn)	none (no result: Ecoli rRNA inh)
CCC(=O)N(C)C[C@H]1Oc2cc(C3=CCCCC3)ccc2S(=O)(=O)N([C@@H](C)CO)C[C@@H]1C	none (no result: Cneo AK release, iPSC survival up, SKN-1 inh, DAGLB inhibitor, MT1-MMP act inh)
C[C@@H]1CN([C@H](C)CO)C(=O)Cc2cc(NC(=O)NC3CCCCC3)ccc2O[C@@H]1CN(C)Cc1ccc(C(F)(F)F)cc1	none (no result: iPSC survival up, SKN-1 inh, DAGLB inhibitor, MT1-MMP act inh)
Cc1cccc(-c2ccc([C@H]3[C@@H](CO)N4CCCCN(S(=O)(=O)c5ccccc5C)C[C@@H]34)cc2)c1	none (no result: iPSC survival up, SKN-1 inh, DAGLB inhibitor, MT1-MMP act inh) | AID977621 inactive | AID977628 inactive
CC(C)NC(=O)Nc1ccc2c(c1)C(=O)N([C@@H](C)CO)C[C@@H](C)[C@H](CN(C)CC1CCCCC1)O2	none (no result: iPSC survival up, SKN-1 inh, DAGLB inhibitor, MT1-MMP act inh)
CN1CCN(C(=O)C[C@H]2C[C@@H]3c4cc(NC(=O)C5CCOCC5)ccc4O[C@@H]3[C@@H](CO)O2)CC1	none (no result: iPSC survival up, SKN-1 inh, DAGLB inhibitor, MT1-MMP act inh)
COc1ccc(NS(=O)(=O)c2cc(NC(=O)CNC(=O)c3cccc(OC)c3)ccc2C)cc1	Ecoli rRNA inh -24.6 | AID977621 inactive
CC1(C)CC2CC(C)(CN2c2ncnc3ccccc23)C1 (stereo not drawn)	Ecoli rRNA inh -27.1 | AID977621 inactive | AID977628 inconclusive

Bioassay records from PubChem BioAssay.
